PubChem BioAssay AID623885 (Vanderbilt Specialized Chemistry Center, 2012)
Where “and” joins values, the source holds several entries; their conditions need not be identical. Equal entries are not always repeated. Calls of active or inactive are those of the source.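 The calls were made as follows: active = mean half-maximal effective concentration under 30 µM; inactive = the rest.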

Target: Metabotropic glutamate receptor 3 (Rattus norvegicus) (UniProt P31422)
Experiment: rat mGlu3 negative modulators or antagonists, dose response, thallium flux, HEK/GIRK cells (AID 623885)
Conditions: HEK293 GIRK rat mGlu3, thallium flux fluorescence
Procedure, shortened: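 Material: HEK-GIRK line expressing rat mGlu3 and M4 | Reagent: Thallium buffer ± agonist | Doses: 10-point concentration series, threefold dilution steps | Schedule: Dye loading 1 h room temperature, compounds ~2.5 min | Measured by: Thallium influx through GIRK, FluoZin-2 AM fluorescence | Evaluation: Fluorescence slope 5–15 s post addition, four-parameter fit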

Sequence of Metabotropic glutamate receptor 3 (Rattus norvegicus) (P31422 whole entry, looked up): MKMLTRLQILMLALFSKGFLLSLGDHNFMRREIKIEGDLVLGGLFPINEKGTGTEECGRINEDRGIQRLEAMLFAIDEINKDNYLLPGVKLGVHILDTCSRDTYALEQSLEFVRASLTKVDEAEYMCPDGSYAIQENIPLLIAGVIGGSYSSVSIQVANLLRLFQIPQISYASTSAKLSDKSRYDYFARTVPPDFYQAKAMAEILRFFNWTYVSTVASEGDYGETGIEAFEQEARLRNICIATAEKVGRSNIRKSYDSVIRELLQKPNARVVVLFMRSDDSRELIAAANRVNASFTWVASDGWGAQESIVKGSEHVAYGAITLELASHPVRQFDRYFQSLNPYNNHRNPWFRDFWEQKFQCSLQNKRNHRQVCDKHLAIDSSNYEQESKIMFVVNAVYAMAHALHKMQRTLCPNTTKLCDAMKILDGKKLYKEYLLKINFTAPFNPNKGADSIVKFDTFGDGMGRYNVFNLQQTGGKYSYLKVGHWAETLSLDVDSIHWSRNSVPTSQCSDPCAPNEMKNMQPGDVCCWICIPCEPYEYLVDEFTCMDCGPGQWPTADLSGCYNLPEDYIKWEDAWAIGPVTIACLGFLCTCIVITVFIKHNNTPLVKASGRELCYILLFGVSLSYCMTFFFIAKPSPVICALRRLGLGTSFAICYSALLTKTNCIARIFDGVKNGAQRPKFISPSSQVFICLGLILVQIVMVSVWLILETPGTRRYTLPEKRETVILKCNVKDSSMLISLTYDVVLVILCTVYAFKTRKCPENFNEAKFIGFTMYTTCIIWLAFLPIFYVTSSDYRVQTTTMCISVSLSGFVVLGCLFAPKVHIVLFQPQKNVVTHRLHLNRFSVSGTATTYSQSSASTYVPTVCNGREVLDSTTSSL

SMILES | IC50
COc1ccc(C#Cc2ccc(C(=O)N3CCC[C@@H](CO)C3)cc2)cc1 | 1480 nM
COc1ccc(C#Cc2ccc(C(=O)N3CCC[C@H](CO)C3)cc2)cc1 | 3460 nM
COc1ccc(C#Cc2ccc(C(=O)N3CCCC(CO)C3)cc2)cc1 (stereo unspecified) | 2460 nM

Same assay, conditions: HEK293 GIRK rat mGlu3, thallium flux fluorescence; at 30 µM (top of the series)

SMILES | percent of glutamate max response
CC(C)(C)c1ccc(C#Cc2ccc(C(=O)N3CCC(O)CC3)cc2)cc1 | inactive
COc1ccc(C#Cc2ccc(C(=O)NCCC3=CCCCC3)cc2)cc1 | inactive
O=C(c1ccc(C#CCC2CCCC2)cc1)N1CCC(O)CC1 | 34
CC(C)CC#Cc1ccc(C(=O)N2CCC(O)CC2)cc1 | inactive
COc1ccc(C#Cc2ccc(C(=O)N3CCC(OC)CC3)cc2)cc1 | inactive
CC(C)(C)NC(=O)CN1CCc2cc(C#Cc3ccccc3)ccc2C1=O | 51.4
O=C(c1ccc(C#Cc2ccccc2)cc1)N1CCC(O)CC1 | 11.6
COc1ccc(C#Cc2ccc(C(=O)N(CCO)c3ccccc3)cc2)cc1 | inactive
COc1ccc(C#Cc2ccc(C(=O)N3CCC[C@@H](CO)C3)cc2)cc1 | -0.47
O=C(c1ccc(C#Cc2ccc(-c3ccccc3)cc2)cc1)N1CCC(O)CC1 | inactive
O=C(c1ccc(C#CC2CCCC2)cc1)N1CCC(O)CC1 | inactive
CCc1ccc(C#Cc2ccc(C(=O)N3CCC(O)CC3)cc2)cc1 | 62
COc1ccc(C#Cc2ccc(C(=O)NC3CCC(C)CC3)cc2)cc1 (stereo unspecified) | inactive
O=C(c1ccc(C#CCCCCO)cc1)N1CCC(O)CC1 | inactive
CCC(N)(C#Cc1ccc(C(=O)N2CCC(O)CC2)cc1)CC | inactive
CCC(C)(O)C#Cc1ccc(C(=O)N2CCC(O)CC2)cc1 (stereo unspecified) | inactive
COc1ccc(C#Cc2ccc(C(=O)N3CCN(c4ccccc4OC)CC3)cc2)cc1 | inactive
COc1ccc(C#Cc2ccccc2C(=O)N2CCC(O)CC2)cc1 | inactive
COc1ccc(C#Cc2ccc(C(=O)N[C@H](C)C3CCCCC3)cc2)cc1 | inactive
COc1ccc(C#Cc2ccc(C(=O)N3CCN(c4ccccc4)CC3)cc2)cc1 | inactive
N#CCCCC#Cc1ccc(C(=O)N2CCC(O)CC2)cc1 | inactive

SMILES | percent of glutamate max response
COc1ccc(C#Cc2ccc(C(=O)NC(C)(C)C)cc2)cc1 | inactive
O=C(c1ccc(C#CC2(O)CCCCC2)cc1)N1CCC(O)CC1 | inactive
N#Cc1ccc(C#Cc2ccc(C(=O)N3CCC(O)CC3)cc2)cc1 | 17.5
O=C(c1ccc(C#CCCCCCl)cc1)N1CCC(O)CC1 | 47.8
CCOC(=O)C#Cc1ccc(C(=O)N2CCC(O)CC2)cc1 | inactive
COc1ccc(C#Cc2ccc(C(=O)N[C@H]3CCCCNC3=O)cc2)cc1 | inactive
COc1ccc(C#Cc2ccc(C(=O)N3CCC(CO)C3)cc2)cc1 (stereo unspecified) | 14.7
O=C(c1ccc(C#CCc2ccsc2)cc1)N1CCC(O)CC1 | 16.1
CCN(CC)CC#Cc1ccc(C(=O)N2CCC(O)CC2)cc1 | inactive
COc1ccc(C#Cc2ccc(C(=O)N3CCC[C@@H](C(=O)O)C3)cc2)cc1 | 19.5
CC(C)CCC#Cc1ccc(C(=O)N2CCC(O)CC2)cc1 | 24.7
COCC(C)NC(=O)c1ccc(C#Cc2ccc(OC)cc2)cc1 (stereo unspecified) | inactive
CCN1CCC[C@H]1CNC(=O)c1ccc(C#Cc2ccc(OC)cc2)cc1 | 5.77
COc1ccc(C#Cc2ccc(C(=O)N3CCCC3)cc2)cc1 | 35.3
CCOC1CCN(C(=O)c2ccc(C#Cc3ccc(OC)cc3)cc2)CC1 | inactive
O=C(c1ccc(I)cc1)N1CCC(O)CC1 | inactive
COc1ccc(C#Cc2ccc(C(=O)N3CCC[C@H](C(=O)O)C3)cc2)cc1 | 0.55
COc1ccc(C#Cc2ccc(C(=O)N3CC(O)C3)cc2)cc1 | 76.2
COc1cccc(C#Cc2ccc(C(=O)N3CCC(O)CC3)cc2)c1 | inactive
COc1ccc(C#Cc2ccc(C(=O)NCCC(C)(C)C)cc2)cc1 | inactive
CCCC(O)C#Cc1ccc(C(=O)N2CCC(O)CC2)cc1 (stereo unspecified) | inactive

SMILES | percent of glutamate max response
COc1ccc(C#Cc2ccc(C(=O)NCCC(C)(C)O)cc2)cc1 | 114
COc1ccc(C#Cc2ccc(C(=O)N3CCN(C(C)C)CC3)cc2)cc1 | 1.26
O=C(c1ccc(C#CC2CCCCC2)cc1)N1CCC(O)CC1 | 37
O=C(c1ccc(C#CCN2N=NCc3ccccc32)cc1)N1CCC(O)CC1 | inactive
COc1ccc(C#Cc2ccc(C(=O)N3CCCCC3CO)cc2)cc1 (stereo unspecified) | 55.9
CN(C)CC#Cc1ccc(C(=O)N2CCC(O)CC2)cc1 | inactive
O=C(c1ccc(C#CCCCN2C(=O)c3ccccc3C2=O)cc1)N1CCC(O)CC1 | inactive
COc1ccc(C#Cc2ccc(C(=O)N3CCC(O)CC3)cc2)cc1 | 7.43
COc1ccc(C#Cc2ccc(C(=O)N3C[C@H]4C[C@@H]3CN4C(=O)OC(C)(C)C)cc2)cc1 | inactive
COc1ccc(C#Cc2ccc(C(=O)NCCO)cc2)cc1 | inactive
O=C(c1ccc(C#Cc2ccccn2)cc1)N1CCC(O)CC1 | inactive
COc1ccc(C#Cc2ccc(C(=O)N3CCC(C(C)=O)(c4ccccc4)CC3)cc2)cc1 | inactive
O=C(c1ccc(C#Cc2ccccc2F)cc1)N1CCC(O)CC1 | 22.4
O=C(c1ccc(C#CCc2ccccc2)cc1)N1CCC(O)CC1 | 42.2
COc1ccc(C#Cc2ccc(C(=O)NCC(C)O)cc2)cc1 (stereo unspecified) | inactive
O=Cc1ccccc1C#Cc1ccc(C(=O)N2CCC(O)CC2)cc1 | 43.7
CC(C)(O)C#Cc1ccc(C(=O)N2CCC(O)CC2)cc1 | inactive
COc1ccc(C#Cc2ccc(C(=O)N3CCC(O)(c4ccc(Cl)c(C(F)(F)F)c4)CC3)cc2)cc1 | 117
O=C(c1ccc(C#Cc2ccc(Cl)cc2)cc1)N1CCC(O)CC1 | 51.6
COc1ccc(C#Cc2ccc(C(=O)N3CCC3)cc2)cc1 | 31.5
COc1ccc(C#Cc2ccc(C(=O)NC3CCC3)cc2)cc1 | inactive

SMILES | percent of glutamate max response
CC(O)CC#Cc1ccc(C(=O)N2CCC(O)CC2)cc1 (stereo unspecified) | inactive
O=C(c1ccc(C#CCOCC2CO2)cc1)N1CCC(O)CC1 (stereo unspecified) | inactive
COc1ccc(C#Cc2cccc(C(=O)N3CCC(O)CC3)c2)cc1 | 13.9
O=C(c1ccc(C#CC2CC2)cc1)N1CCC(O)CC1 | inactive
CCCC1(O)CCN(C(=O)c2ccc(C#Cc3ccc(OC)cc3)cc2)CC1 | inactive
CC(C)(C)C#Cc1ccc(C(=O)N2CCC(O)CC2)cc1 | inactive
COc1ccc(C#Cc2ccc(C(=O)NC(C)C)cc2)cc1 | inactive
COc1ccc(C#Cc2ccc(C(=O)NC(C)(C)CO)cc2)cc1 | 162
COc1ccc(C#Cc2ccc(C(=O)NCCCCO)cc2)cc1 | inactive
CCC1(O)CCN(C(=O)c2ccc(C#Cc3ccc(OC)cc3)cc2)CC1 | 46.4
COc1ccc(C#Cc2ccc(C(=O)N[C@H](C)C(C)C)cc2)cc1 | inactive
O=C(CN1CCc2cc(C#Cc3ccccc3)ccc2C1=O)N1CCC2CCCCC2C1 (stereo unspecified) | 26.5 and 64.7
COc1ccc(C#Cc2ccc(C(=O)N3CCCC(O)C3)cc2)cc1 (stereo unspecified) | -1.25
COc1ccc(C#Cc2ccc(C(=O)N3CCC(C#N)(c4ccccc4)CC3)cc2)cc1 | inactive
CCCCN(CCO)C(=O)c1ccc(C#Cc2ccc(OC)cc2)cc1 | 8.56
COc1ccccc1C#Cc1ccc(C(=O)N2CCC(O)CC2)cc1 | inactive
CC(C)(C)OC(=O)N1CCC(NC(=O)CN2CCc3cc(C#Cc4ccccc4)ccc3C2=O)CC1 | 33.8
O=C(c1ccc(C#Cc2cccc3ccccc23)cc1)N1CCC(O)CC1 | 32.7
O=C(c1ccc(C#CC2=CCCCC2)cc1)N1CCC(O)CC1 | 46.1
O=C(c1ccc(C#CCN2C(=O)c3ccccc3C2=O)cc1)N1CCC(O)CC1 | inactive
